Data reported in ChEMBL document CHEMBL4229393, “Duocarmycin SA, a potent antitumor antibiotic, sensitizes glioblastoma cells to proton radiation” (Bioorg Med Chem Lett, 2018).
The source made the active and inactive calls. The calls are words filed in the database; no cut-off is given here.

Experiments:
U138-MG [1] = assay: Induction of necrosis in human U138MG cells at 0.1 nM after 72 hrs in presence of 6 Gy dose of proton irradiation by 7-AAD staining based flow cytometry; format: functional, cell-based
U138-MG [2] = assay: Induction of apoptosis in human U138MG cells assessed as dose enhancement ratio at 0.1 nM after 72 hrs in presence of 2 Gy dose of proton irradiation by Annexin V staining based flow cytometry; format: functional
Method in brief: (§1)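 Flow cytometry of U-138 MG cells 72 h after 0.1 nM drug combined with 2 Gy protons: annexin V for apoptosis, 7-AAD for necrosis. The enhancement ratio was derived against single treatments.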

U138-MG [3] = assay: Cytotoxicity against human U138MG cells assessed as cell survival at 0.1 nM after 72 hrs by trypan blue dye based assay; format: functional; details: read-out: Survival
U138-MG [4] = assay: Cytotoxicity against human U138MG cells assessed as decrease in cell viability after 72 hrs by trypan blue dye based assay; format: functional
U138-MG [5] = assay: Anticlonogenic activity against human U138MG cells assessed as dose enhancement ratio pretreated for 2 hrs followed by 1 to 8 Gy dose of proton irradiation measured after 10 to 14 days by methylene blue staining based method; format: functional
Method in brief: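 U-138 MG clonogenic assay: cells were pretreated with 0.001 nM drug, then given 1–8 Gy protons. Colonies of 50 or more cells were counted at 14 days. The ratio compares the combined survival fraction with that expected from each modality given separately.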

U138-MG [6] = assay: Anticlonogenic activity against human U138MG cells assessed as decrease in cell survival after 14 days by methylene blue staining based method; format: functional; details: 336 h
Method in brief: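 Clonogenic survival of U-138 MG human glioblastoma cells after drug exposure alone. Colonies of 50 or more cells were counted 14 days after exposure, and survival curves were calculated from the counts.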

U138-MG [7] = assay: Cytotoxicity against human U138MG cells assessed as cell survival at higher doses after 72 hrs by trypan blue dye based assay; format: functional
U138-MG [8] = assay: Cytotoxicity against human U138MG cells assessed as cell survival at 0.5 nM after 72 hrs by trypan blue dye based assay; format: functional; details: read-out: Survival
U138-MG [9] = assay: Induction of apoptosis in human U138MG cells at 0.1 nM after 72 hrs in presence of 6 Gy dose of proton irradiation by Annexin V staining based flow cytometry; format: functional, cell-based
U138-MG [10] = assay: Cytotoxicity against human U138MG cells assessed as dose enhancement ratio at 0.1 nM after 72 hrs in presence of 2 Gy dose of proton irradiation by trypan blue dye based assay; format: functional
Method in brief: (§2)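 U-138 MG cells received the drug at 0.1, 0.5 or 1.0 nM, alone or combined with a 2 Gy proton exposure. Viable cell number was counted at 72 h. The dose enhancement ratio was calculated from combined versus single treatments.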

U138-MG [11] = assay: Anticlonogenic activity against human U138MG cells assessed as decrease in cell survival pretreated for 2 hrs followed by 1 to 8 Gy dose of proton irradiation measured after 10 to 14 days by methylene blue staining based method; format: functional; details: light or radiation study
Method in brief: (§3)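 U-138 MG cells were exposed to 0.001 nM drug before proton irradiation at 1–8 Gy. Colonies of at least 50 cells were counted 14 days after exposure, and survival fractions and curves were derived.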

U138-MG [12] = assay: Induction of apoptosis in human U138MG cells at 0.1 nM after 72 hrs by Annexin V staining based flow cytometry; format: functional, cell-based
Method in brief: (§4)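 U-138 MG cells were treated with 0.1 nM drug and analysed by flow cytometry at 72 h: annexin V binding for apoptosis and 7-AAD uptake for necrosis.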

U138-MG [13] = assay: Anticlonogenic activity against human U138MG cells assessed as cell survival at 0.001 nM pretreated for 2 hrs followed by 1 to 8 Gy dose of proton irradiation measured after 10 to 14 days by methylene blue staining based method; format: functional; details: light or radiation study, read-out: Survival; method in brief: as §3
U138-MG [14] = assay: Induction of necrosis in human U138MG cells at 0.1 nM after 72 hrs by 7-AAD staining based flow cytometry; format: functional, cell-based; method in brief: as §4
U138-MG [15] = assay: Induction of necrosis in human U138MG cells assessed as dose enhancement ratio at 0.1 nM after 72 hrs in presence of 2 Gy dose of proton irradiation by 7-AAD staining based flow cytometry; format: functional; method in brief: as §1
U138-MG [16] = assay: Cytotoxicity against human U138MG cells assessed as decrease in cell viability at 0.5 to 1 nM after 72 hrs in presence of 2 Gy dose of proton irradiation by trypan blue dye based assay; format: functional; method in brief: as §2

## COC(=O)c1cc2c([nH]1)C(=O)C=C1N(C(=O)c3cc4cc(OC)c(OC)c(OC)c4[nH]3)C[C@H]3C[C@]123 [DUOCARMYCIN]
U138-MG [1]
  Activity: inactive
U138-MG [2]
  Ratio: 2.5
U138-MG [3]
  viability at 0.0001 µM: 65%
U138-MG [4]
  Activity: Dose-dependent effect
  IC50: 0.4 nM
U138-MG [5]
  Ratio: 2.17
U138-MG [6]
  IC50: 0.0018 nM
U138-MG [7]
  Activity: Active
U138-MG [8]
  viability at 0.0005 µM: 25%
U138-MG [9]
  Activity: inactive
U138-MG [10]
  Ratio: 1.6
U138-MG [11]
  IC50: 0.443 nM
U138-MG [12]
  Activity: Active
U138-MG [13]
  viability at 1 pM: 54%
U138-MG [14]
  Activity: Active
U138-MG [15]
  Ratio: 4
U138-MG [16]
  Activity: Active
